Series [1] has as its system MCF7. The series is described as follows: Cell cycle arrest in human MCF7 cells expressing scrambled siRNA assessed as accumulation at S phase at 1 uM after 24 hrs by propidium iodide staining based flow cytometry (reference value: 29.79%). It is filed as functional.
Series [2] concerns MCF7. The series is described as follows: Antitumor activity against human MCF7 cells xenografted in Balb/c nude mouse assessed as increase in Bax expression at […], ip administered three times a week for three weeks starting from day 7 after tumor cell inoculation by immunohistochemical analysis. It is filed as functional, organism-based. The method, boiled down: (§1)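 Orthotopic MCF-7 fat-pad xenografts in nude mice, as above. Dosing ip three times weekly for three weeks. Tumours fixed 24 h in 4% neutral buffered paraformaldehyde, paraffin-embedded and cut at 5 µm. Sections dewaxed with antigen retrieval, peroxidase quenched with 3% H2O2 for 10 min, then immunostained for p21, p27 and Bax.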

The subject of series [3] is MCF7. Nature of the series: Antitumor activity against human MCF7 cells xenografted in Balb/c nude mouse assessed as increase in p21 expression at […], ip administered three times a week for three weeks starting from day 7 after tumor cell inoculation by immunohistochemical analysis. It is filed as functional, organism-based. The method in brief:
as §1

Series [4] has as its system MCF7. Nature of the series: Induction of apoptosis in human MCF7 cells expressing scrambled siRNA assessed as early apoptotic cells at 1 uM after 24 hrs by Annexin-V-FITC/propidium iodide staining based flow cytometry (reference value: 0.93%). Type of series: functional.
In series [5] the test system is MCF7. Nature of the series: Induction of apoptosis in human MCF7 cells expressing VDR siRNA assessed as necrotic cells at 1 uM after 24 hrs by Annexin-V-FITC/propidium iodide staining based flow cytometry (reference value: 0.15%). It is filed as functional.
The subject of series [6] is MCF7. The series is described as follows: Induction of apoptosis in human MCF7 cells expressing scrambled siRNA assessed as necrotic cells at 1 uM after 24 hrs by Annexin-V-FITC/propidium iodide staining based flow cytometry (reference value: 0.16%). Type of series: functional.
Series [7] deals with Mus musculus. The series is described as follows: Hypercalcemic effect in Balb/c nude mouse xenografted with human MCF7 cells assessed as effect on serum calcium level at 0.5 ug/kg, ip administered three times a week for three weeks starting from day 7 after tumor cell inoculation measured on day 27 (reference value: 0.6 umol/ml). As to conditions: in vivo.
Series [8] relates to MCF7. The series is described as follows: Antitumor activity against human MCF7 cells xenografted in Balb/c nude mouse assessed as increase in p27 expression at […], ip administered three times a week for three weeks starting from day 7 after tumor cell inoculation by immunohistochemical analysis. Type of series: functional, organism-based. The method, boiled down:
as §1

Series [9] concerns MCF7. Nature of the series: Induction of apoptosis in human MCF7 cells expressing VDR siRNA assessed as early apoptotic cells at 1 uM after 24 hrs by Annexin-V-FITC/propidium iodide staining based flow cytometry (reference value: 0.49%). It is filed as functional.
The test system of series [10] is MCF7. The series is described as follows: Induction of apoptosis in human MCF7 cells expressing scrambled siRNA assessed as late apoptotic cells at 1 uM after 24 hrs by Annexin-V-FITC/propidium iodide staining based flow cytometry (reference value: 0.98%). Type of series: functional.
Series [11] has as its system Mus musculus. Nature of the series: Hypercalcemic effect in Balb/c nude mouse xenografted with human MCF7 cells assessed as effect on serum calcium level at 0.5 ug/kg, ip administered three times a week for three weeks starting from day 7 after tumor cell inoculation measured on day 17 during compound dosing (reference value: 0.6 umol/ml). To be noted: in vivo.
Series [12] has as its system MCF7. Nature of the series: Cell cycle arrest in human MCF7 cells expressing scrambled siRNA assessed as accumulation at G2/M phase at 1 uM after 24 hrs by propidium iodide staining based flow cytometry (reference value: 19.6%). Type of series: functional.
The subject of series [13] is MCF7. Nature of the series: Induction of apoptosis in human MCF7 cells expressing scrambled siRNA assessed as live cells at 1 uM after 24 hrs by Annexin-V-FITC/propidium iodide staining based flow cytometry (reference value: 97.93%). Type of series: functional.
Series [14] concerns MCF7. Nature of the series: Cell cycle arrest in human MCF7 cells expressing VDR siRNA assessed as accumulation at G0/G1 phase at 1 uM after 24 hrs by propidium iodide staining based flow cytometry (reference value: 49.17%). Type of series: functional.
The subject of series [15] is MCF7. The series is described as follows: Cell cycle arrest in human MCF7 cells expressing VDR siRNA assessed as accumulation at S phase at 1 uM after 24 hrs by propidium iodide staining based flow cytometry (reference value: 32%). Type of series: functional.
Series [16] relates to MCF7. Nature of the series: Induction of apoptosis in human MCF7 cells expressing VDR siRNA assessed as late apoptotic cells at 1 uM after 24 hrs by Annexin-V-FITC/propidium iodide staining based flow cytometry (reference value: 1.01%). It is filed as functional.
The subject of series [17] is MCF7. The series is described as follows: Induction of apoptosis in human MCF7 cells expressing VDR siRNA assessed as live cells at 1 uM after 24 hrs by Annexin-V-FITC/propidium iodide staining based flow cytometry (reference value: 98.35%). Type of series: functional.
Series [18] relates to MCF7. The series is described as follows: Cell cycle arrest in human MCF7 cells expressing VDR siRNA assessed as accumulation at G2/M phase at 1 uM after 24 hrs by propidium iodide staining based flow cytometry (reference value: 17.57%). Type of series: functional.
Series [19] concerns MCF7. The series is described as follows: Cell cycle arrest in human MCF7 cells expressing scrambled siRNA assessed as accumulation at G0/G1 phase at 1 uM after 24 hrs by propidium iodide staining based flow cytometry (reference value: 49.28%). It is filed as functional.

Molecules are shown by their SMILES. The source made the active and inactive calls. The calls are words filed in the database; no cut-off is given here.

For the molecule `C=C1/C(=C\C=C2/CCC[C@]3(C)[C@@H]([C@H](C)CCCC(C)(C)O)CC[C@@H]23)C[C@@H](O)C[C@@H]1O` [CALCITRIOL], the Activity in series [1] is 30.32%; in series [4], 1.29%; in [5], 0.42%; in series [6] it was 0.33%; in [7], 0.61 µmol/mL; in series [9], 0.84%. Also, the Activity is 3.38% in series [10]; 0.6 µmol/mL in [11]; 13.4% in series [12]; 95% in series [13]; 51.38% in series [14]; 30.33% in series [15]. Also, the Activity in series [16] is 1.49%; in series [17], 97.25%; in [18] it was 17.15%; in [19], 55.16%. For the same molecule, the result in series [2], in [3] and in [8] was Active.

Values taken from ChEMBL document CHEMBL4270638, “Sulfonyl-containing phenyl-pyrrolyl pentane analogues: Novel non-secosteroidal vitamin D receptor modulators with favorable physicochemical properties, pharmacokinetic properties and anti-tumor activity” (Eur J Med Chem, 2018).
